The source made the active and inactive calls. The calls are words filed in the database; no cut-off is given here.
Columns and labels:
MEF [1] = test: Effect on S100a8 gene expression in MEF cells at 2.5 uM measured after 48 hrs by RNA-sequencing analysis relative to control; type: functional, Mus musculus
In short: (§1)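 Mouse embryonic fibroblasts treated 48 h; negative-control enantiomer at 2.5 µM, DMSO as blank. Total RNA extracted with TRIzol, checked by NanoDrop, then RNA-seq with n = 3 per set. Genes called changed at >1.5-fold with p < 0.05 against blank.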

MEF [2] = test: Effect on Cttnbp2 gene expression in MEF cells at 2.5 uM measured after 48 hrs by RNA-sequencing analysis relative to control; type: functional, Mus musculus; in short: as §1
MEF [3] = test: Effect on Slco1a5 gene expression in MEF cells at 2.5 uM measured after 48 hrs by RNA-sequencing analysis relative to control; type: functional, Mus musculus; in short: as §1
MEF [4] = test: Effect on Zfyve28 gene expression in MEF cells at 2.5 uM measured after 48 hrs by RNA-sequencing analysis relative to control; type: functional, Mus musculus
In short: (§2)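 MEF cells treated for 48 h with test compound, with (S,S) enantiomer at 2.5 µM as negative control and DMSO as blank; total RNA (TRIzol, n = 3 per set) analysed by RNA-seq; genes counted as changed at >1.5-fold, p < 0.05, relative to blank control.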

MEF [5] = test: Effect on Slc26a7 gene expression in MEF cells at 2.5 uM measured after 48 hrs by RNA-sequencing analysis relative to control; type: functional, Mus musculus; in short: as §1
MEF [6] = test: Effect on Gabra4 gene expression in MEF cells at 2.5 uM measured after 48 hrs by RNA-sequencing analysis relative to control; type: functional, Mus musculus; in short: as §1
MEF [7] = test: Effect on Gucy1a3 gene expression in MEF cells at 2.5 uM measured after 48 hrs by RNA-sequencing analysis relative to control; type: functional, Mus musculus; in short: as §1
MEF [8] = test: Effect on plekhb1 gene expression in MEF cells at 2.5 uM measured after 48 hrs by RNA-sequencing analysis relative to control; type: functional, Mus musculus; in short: as §2
MEF [9] = test: Effect on Hkdc1 gene expression in MEF cells at 2.5 uM measured after 48 hrs by RNA-sequencing analysis relative to control; type: functional, Mus musculus; in short: as §1
MEF [10] = test: Effect on Acod1 gene expression in MEF cells at 2.5 uM measured after 48 hrs by RNA-sequencing analysis relative to control; type: functional, Mus musculus; in short: as §1
MEF [11] = test: Effect on Gabra3 gene expression in MEF cells at 2.5 uM measured after 48 hrs by RNA-sequencing analysis relative to control; type: functional, Mus musculus; in short: as §1
MEF [12] = test: Effect on Ooep gene expression in MEF cells at 2.5 uM measured after 48 hrs by RNA-sequencing analysis relative to control; type: functional, Mus musculus; in short: as §1
MEF [13] = test: Effect on Tfap4 gene expression in MEF cells at 2.5 uM measured after 48 hrs by RNA-sequencing analysis relative to control; type: functional, Mus musculus; in short: as §1
MEF [14] = test: Effect on Pkdrej gene expression in MEF cells at 2.5 uM measured after 48 hrs by RNA-sequencing analysis relative to control; type: functional, Mus musculus; in short: as §1
[15] = molecular target: T1, Histone acetyltransferase KAT2B (Homo sapiens, UniProt Q92831); test: Binding affinity to human N-terminal His-tagged PCAF by isothermal titration calorimetry
Target sequence in this assay (Q92831 whole entry): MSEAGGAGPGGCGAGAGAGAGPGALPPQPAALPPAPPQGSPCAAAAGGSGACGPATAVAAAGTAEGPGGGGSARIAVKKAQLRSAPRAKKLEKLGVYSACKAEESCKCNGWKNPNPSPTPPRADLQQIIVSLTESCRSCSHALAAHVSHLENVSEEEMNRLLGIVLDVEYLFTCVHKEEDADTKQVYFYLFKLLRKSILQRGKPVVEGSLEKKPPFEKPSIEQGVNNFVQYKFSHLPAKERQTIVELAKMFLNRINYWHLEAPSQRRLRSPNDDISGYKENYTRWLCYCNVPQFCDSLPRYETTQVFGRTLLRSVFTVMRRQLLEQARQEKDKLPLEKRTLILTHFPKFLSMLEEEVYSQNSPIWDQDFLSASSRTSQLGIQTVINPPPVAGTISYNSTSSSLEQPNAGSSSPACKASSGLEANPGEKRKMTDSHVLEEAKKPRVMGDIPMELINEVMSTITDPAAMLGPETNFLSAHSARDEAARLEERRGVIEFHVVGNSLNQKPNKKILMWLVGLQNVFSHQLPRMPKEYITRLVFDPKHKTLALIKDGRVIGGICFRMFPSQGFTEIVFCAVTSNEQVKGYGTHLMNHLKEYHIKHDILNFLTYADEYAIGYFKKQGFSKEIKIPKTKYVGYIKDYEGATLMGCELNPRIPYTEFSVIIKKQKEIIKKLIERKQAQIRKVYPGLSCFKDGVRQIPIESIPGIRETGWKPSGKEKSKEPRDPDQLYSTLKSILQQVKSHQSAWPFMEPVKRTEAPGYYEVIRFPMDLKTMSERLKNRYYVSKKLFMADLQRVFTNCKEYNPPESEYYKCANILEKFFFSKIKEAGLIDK

MEF [16] = test: Effect on Hpgd gene expression in MEF cells at 2.5 uM measured after 48 hrs by RNA-sequencing analysis relative to control; type: functional, Mus musculus; in short: as §1
MEF [17] = test: Effect on Ttbk1 gene expression in MEF cells at 2.5 uM measured after 48 hrs by RNA-sequencing analysis relative to control; type: functional, Mus musculus; in short: as §1
MEF [18] = test: Effect on Slitrk6 gene expression in MEF cells at 2.5 uM measured after 48 hrs by RNA-sequencing analysis relative to control; type: functional, Mus musculus; in short: as §1
MEF [19] = test: Effect on Mpz gene expression in MEF cells at 2.5 uM measured after 48 hrs by RNA-sequencing analysis relative to control; type: functional, Mus musculus; in short: as §1
MEF [20] = test: Effect on Fmn2 gene expression in MEF cells at 2.5 uM measured after 48 hrs by RNA-sequencing analysis relative to control; type: functional, Mus musculus; in short: as §1
MEF [21] = test: Effect on Myh3 gene expression in MEF cells at 2.5 uM measured after 48 hrs by RNA-sequencing analysis relative to control; type: functional, Mus musculus; in short: as §1
MEF [22] = test: Effect on Bmp3 gene expression in MEF cells at 2.5 uM measured after 48 hrs by RNA-sequencing analysis relative to control; type: functional, Mus musculus; in short: as §1
[23] = molecular target: T1, Histone acetyltransferase KAT2B; test: Inhibition of Halo-tagged histone H3.3 binding to N-terminal Nano luciferase-fused full-length PCAF (unknown origin) expressed in HEK293T cells co-expressing C-terminal Halo-tagged histone H3.3 measured after 18 hrs by 618 fluorescent ligand-based BRET assay; type: cell-based
In short: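 HEK293T cells co-transfected with histone H3.3-HaloTag and PCAF-NanoLuc. After 20 h, cells replated at 2×10^5/ml in phenol red-free DMEM with 4% FBS, with or without 100 nM NanoBRET 618 ligand. Compound dilutions or DMSO added, then 18 h at 37 °C, 5% CO2. Nano-Glo substrate added; 610/460 nm ratio minus no-ligand blank, in mBU; n = 2 biological replicates.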

MEF [24] = test: Effect on H60b gene expression in MEF cells at 2.5 uM measured after 48 hrs by RNA-sequencing analysis relative to control; type: functional, Mus musculus; in short: as §1
MEF [25] = test: Effect on Tnfsf15 gene expression in MEF cells at 2.5 uM measured after 48 hrs by RNA-sequencing analysis relative to control; type: functional, Mus musculus; in short: as §1
MEF [26] = test: Effect on Plekhg4 gene expression in MEF cells at 2.5 uM measured after 48 hrs by RNA-sequencing analysis relative to control; type: functional, Mus musculus; in short: as §1
MEF [27] = test: Effect on Lonrf3 gene expression in MEF cells at 2.5 uM measured after 48 hrs by RNA-sequencing analysis relative to control; type: functional, Mus musculus; in short: as §1
MEF [28] = test: Effect on Snhg11 gene expression in MEF cells at 2.5 uM measured after 48 hrs by RNA-sequencing analysis relative to control; type: functional, Mus musculus; in short: as §1
MEF [29] = test: Effect on Zfp551 gene expression in MEF cells at 2.5 uM measured after 48 hrs by RNA-sequencing analysis relative to control; type: functional, Mus musculus; in short: as §1
MEF [30] = test: Effect on Erv3 gene expression in MEF cells at 2.5 uM measured after 48 hrs by RNA-sequencing analysis relative to control; type: functional, Mus musculus; in short: as §1
MEF [31] = test: Effect on Celsr1 gene expression in MEF cells at 2.5 uM measured after 48 hrs by RNA-sequencing analysis relative to control; type: functional, Mus musculus; in short: as §1
MEF [32] = test: Effect on Klk9 gene expression in MEF cells at 2.5 uM measured after 48 hrs by RNA-sequencing analysis relative to control; type: functional, Mus musculus; in short: as §1
[33] = molecular target: T1, Histone acetyltransferase KAT2B; test: Binding affinity to human N-terminal His-tagged PCAF assessed as change in melting temperature at 10 uM by SYPRO orange dye-based fluorescence assay
In short: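 Thermal shift with His-tagged human bromodomain at 2 μM final in 10 mM HEPES pH 7.5, 500 mM NaCl. Compound at 10 μM final with 0.1% DMSO; SYPRO Orange at 1:1000. Equilibrated 3 min at 25 °C, then heated from 25 to 95 °C at 1 °C/min. Melting temperature shift taken from fluorescence; at least duplicate.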
Target sequence in this assay (Q92831 whole entry, looked up): as the sequence (Q92831 whole entry) above

MEF [34] = test: Effect on Erbb3 gene expression in MEF cells at 2.5 uM measured after 48 hrs by RNA-sequencing analysis relative to control; type: functional, Mus musculus; in short: as §1
MEF [35] = test: Effect on Clec5a gene expression in MEF cells at 2.5 uM measured after 48 hrs by RNA-sequencing analysis relative to control; type: functional, Mus musculus; in short: as §1

Row | SMILES | fold change (FC) (MEF [1]) | fold change (FC) (MEF [2]) | fold change (FC) (MEF [3]) | fold change (FC) (MEF [4]) | fold change (FC) (MEF [5]) | fold change (FC) (MEF [6]) | fold change (FC) (MEF [7]) | fold change (FC) (MEF [8]) | fold change (FC) (MEF [9]) | fold change (FC) (MEF [10]) | fold change (FC) (MEF [11]) | fold change (FC) (MEF [12]) | fold change (FC) (MEF [13]) | fold change (FC) (MEF [14]) | Kd [15] [nM] | fold change (FC) (MEF [16]) | fold change (FC) (MEF [17]) | fold change (FC) (MEF [18]) | fold change (FC) (MEF [19]) | fold change (FC) (MEF [20]) | further results
1 | CN1C[C@H](Nc2nc3cc[nH]c3c(=O)n2C)C[C@H](c2ccc3c(c2)OCCO3)C1 | >1.5 | >1.5 | >1.5 | >1.5 | >1.5 | >1.5 | >1.5 | >1.5 | >1.5 | >1.5 | >1.5 | >1.5 | >1.5 | >1.5 | 78 | >1.5 | >1.5 | >1.5 | >1.5 | >1.5 | fold change (FC) (MEF [21]): >1.5; fold change (FC) (MEF [22]): >1.5; IC50 [23]: 118 nM; inhibition [23]: Dose-dependent effect; fold change (FC) (MEF [24]): >1.5; fold change (FC) (MEF [25]): >1.5; fold change (FC) (MEF [26]): >1.5; fold change (FC) (MEF [27]): >1.5; fold change (FC) (MEF [28]): >1.5; fold change (FC) (MEF [29]): >1.5; fold change (FC) (MEF [30]): >1.5; fold change (FC) (MEF [31]): >1.5; fold change (FC) (MEF [32]): >1.5; ΔTm [33]: 9.5 °C; fold change (FC) (MEF [34]): >1.5; fold change (FC) (MEF [35]): >1.5
2 | CN1C[C@@H](Nc2nc3cc[nH]c3c(=O)n2C)C[C@@H](c2ccc3c(c2)OCCO3)C1 | >1.5 | >1.5 | >1.5 | >1.5 | >1.5 | >1.5 | >1.5 | >1.5 | >1.5 | >1.5 | >1.5 | >1.5 | >1.5 | >1.5 | > 10000 | >1.5 | >1.5 | >1.5 | >1.5 | >1.5 | fold change (FC) (MEF [21]): >1.5; fold change (FC) (MEF [22]): >1.5; inhibition [23]: inactive; fold change (FC) (MEF [24]): >1.5; fold change (FC) (MEF [25]): >1.5; fold change (FC) (MEF [26]): >1.5; fold change (FC) (MEF [27]): >1.5; fold change (FC) (MEF [28]): >1.5; fold change (FC) (MEF [29]): >1.5; fold change (FC) (MEF [30]): >1.5; fold change (FC) (MEF [31]): >1.5; fold change (FC) (MEF [32]): >1.5; ΔTm [33]: 0.7 °C; fold change (FC) (MEF [34]): >1.5; fold change (FC) (MEF [35]): >1.5
